# ChEMBL document CHEMBL2440054, “Largazole Arrests Cell Cycle at G1 Phase and Triggers Proteasomal Degradation of E2F1 in Lung Cancer Cells” (ACS Med Chem Lett, 2013)
# Activity calls are given as the source filed them. No cut-off for these calls is given here.
# Tests used:
# [1] = target: Histone deacetylase 1 (Homo sapiens) (UniProt Q13547); conditions: NCI-H460, 0.1 uM
# [2] = Cytotoxicity against human GLC82 cells after 48 hrs by CCK-8 assay; type: functional, cell-based; conditions: GLC82, 48 h
# In short: (§1)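 Cells treated with a range of largazole concentrations for 48 h. Proliferation read by CCK-8 assay; IC50 derived from the concentration series.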
# NCI-H460 [3] = test: Growth inhibition of human NCI-H460 cells at 0.1 uM after 24 to 48 hrs by trypan blue exclusion assay; type: functional, cell-based
# In short: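 Cells treated with largazole for indicated times. Viability evaluated by trypan blue exclusion.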
# A549 [4] = test: Effect on CDK2 protein expression in human A549 cells at 0.1 uM after 6 to 36 hrs by Western blotting analysis; type: functional, cell-based
# In short: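 A549 cells exposed to 0.1 μM largazole over a time course, lysed, and Western blotted for cyclin D1, CDK2, CDK4, p21 and p27.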
# A549 [5] = test: Downregulation of E2F1 protein expression in human A549 cells after 12 hrs by Western blotting analysis; type: functional, cell-based
# In short: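 A549 cells treated with 0.1 μM largazole over a time course, or with a range of concentrations for 12 h. Lysates Western blotted for E2F1.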
# A549 [6] = test: Downregulation of p21 protein expression in human A549 cells at 0.1 uM after 4 hrs by Western blotting analysis in presence of protein synthesis inhibitor cycloheximide; type: functional, cell-based
# A549 [7] = test: Cell cycle arrest in human A549 cells assessed as accumulation at S phase at 0.06 uM after 24 hrs by propidium iodide staining-based flow cytometric analysis (reference value: 48%); type: functional
# A549 [8] = test: Upregulation of p21 mRNA expression in human A549 cells at 0.1 uM after 12 hrs by RT-PCR analysis; type: functional, cell-based
# In short: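 A549 cells at 0.1 μM over a time course. RNA extracted, and p21 mRNA assessed by RT-PCR with specific primers.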
# A549 [9] = test: Cell cycle arrest in human A549 cells assessed as accumulation at S phase at 0.1 uM after 24 hrs by propidium iodide staining-based flow cytometric analysis (reference value: 48%); type: functional
# NCI-H460 [10] = test: Cytotoxicity against human NCI-H460 cells after 48 hrs by CCK-8 assay; type: functional, cell-based; conditions: NCI-H460, 48 h
# In short: as §1
# A549 [11] = test: Induction of apoptosis in human A549 cells at 0.3 to 1 uM after 48 hrs by Annexin V and propidium iodide staining-based flow cytometric analysis relative to control; type: functional
# In short: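 A549 cells treated for 48 h at 0.3 to 1 μM, stained with Annexin V/PI and analysed by flow cytometry for the apoptotic fraction.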
# [12] = Cytotoxicity against human H466 cells after 48 hrs by CCK-8 assay; type: functional, cell-based; conditions: H466, 48 h
# In short: as §1
# NCI-H460 [13] = test: Cell cycle arrest in human NCI-H460 cells assessed as accumulation at G1 phase at 0.1 uM after 24 hrs by propidium iodide staining-based flow cytometric analysis (reference value: 58.9%); type: functional
# A549 [14] = test: Downregulation of p21 protein expression in human A549 cells at 0.1 uM after 1 hr by Western blotting analysis in presence of protein synthesis inhibitor cycloheximide; type: functional, cell-based
# [15] = target: Transcription factor E2F1 (Homo sapiens) (UniProt Q01094); test: Inhibition of E2F1 in human A549 cells assessed as downregulation of PCNA gene expression at 0.1 uM after 6 to 36 hrs by RT-PCR analysis; type: cell-based
# In short: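 A549 cells given 0.1 μM over a time course. RNA extracted and RT-PCR run with gene-specific primers. Bands quantified by densitometry and normalized to GAPDH.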
# A549 [16] = test: Induction of apoptosis in human A549 cells assessed as increase in cleaved caspase-3 level at 0.1 uM after 48 hrs by Western blotting analysis; type: functional, cell-based
# In short: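 A549 cells exposed to 0.1 μM for a time course, then lysed and Western blotted. Read-outs are pro- and cleaved caspase-9, pro- and active caspase-3, and cleaved PARP.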
# [17] = target: Histone deacetylase 1 (Homo sapiens) (UniProt Q13547); conditions: NCI-H1975, 0.1 uM
# [18] = Cytotoxicity against human 95-D cells after 48 hrs by CCK-8 assay; type: functional, cell-based
# In short: as §1
# NCI-H460 [19] = test: Cell cycle arrest in human NCI-H460 cells assessed as accumulation at G2 phase at 0.1 uM after 24 hrs by propidium iodide staining-based flow cytometric analysis (reference value: 9.5%); type: functional
# A549 [20] = test: Cell cycle arrest in human A549 cells assessed as accumulation at G1 phase at 0.06 uM after 24 hrs by propidium iodide staining-based flow cytometric analysis (reference value: 48.3%); type: functional
# [21] = Cytotoxicity against human SPCA1 cells after 48 hrs by CCK-8 assay; type: functional, cell-based; conditions: SPCA1, 48 h
# In short: as §1
# [22] = Cytotoxicity against human L78 cells after 48 hrs by CCK-8 assay; type: functional, cell-based; conditions: L78, 48 h
# In short: as §1
# [23] = target: Transcription factor E2F1 (Homo sapiens) (UniProt Q01094); test: Induction of E2F1 degradation in human 16HBE cells at 0.1 uM after 12 to 24 hrs by Western blotting analysis; type: cell-based
# In short: (§2)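 Each cell line (16-HBE, 95D, L78, H1975, H460) treated with 0.1 μM largazole for indicated times. Lysates Western blotted for E2F1.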
# [24] = target: Transcription factor E2F1 (Homo sapiens) (UniProt Q01094); test: Induction of E2F1 degradation in human L78 cells at 0.1 uM after 12 to 24 hrs by Western blotting analysis; type: cell-based
# In short: as §2
# A549 [25] = test: Cytotoxicity against human A549 cells assessed as inhibition of colony formation pretreated for 24 hrs followed by seeding measured after 10 days by clonogenic assay; type: functional, cell-based
# In short: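 Soft-agar clonogenic assay. Cells pretreated 24 h with largazole or DMSO, then seeded in 0.3% soft agar upper layer over 0.6% soft agar lower layer. Colonies counted by microscope after 10 days. Mean ± SD of three independent experiments.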
# Sequence of Transcription factor E2F1 (Homo sapiens) (Q01094 whole entry): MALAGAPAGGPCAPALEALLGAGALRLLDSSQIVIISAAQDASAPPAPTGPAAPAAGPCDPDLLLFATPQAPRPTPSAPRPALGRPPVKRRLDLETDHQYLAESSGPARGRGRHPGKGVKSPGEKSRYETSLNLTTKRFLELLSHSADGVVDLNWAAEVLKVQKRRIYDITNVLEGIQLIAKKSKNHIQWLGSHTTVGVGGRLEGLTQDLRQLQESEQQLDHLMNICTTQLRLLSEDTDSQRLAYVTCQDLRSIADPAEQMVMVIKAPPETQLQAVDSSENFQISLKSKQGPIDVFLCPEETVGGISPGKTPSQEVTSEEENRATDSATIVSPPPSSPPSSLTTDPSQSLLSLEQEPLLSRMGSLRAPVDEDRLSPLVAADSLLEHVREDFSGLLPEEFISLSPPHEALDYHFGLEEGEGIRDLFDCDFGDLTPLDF
# Sequence of Histone deacetylase 1 (Homo sapiens) (Q13547 whole entry): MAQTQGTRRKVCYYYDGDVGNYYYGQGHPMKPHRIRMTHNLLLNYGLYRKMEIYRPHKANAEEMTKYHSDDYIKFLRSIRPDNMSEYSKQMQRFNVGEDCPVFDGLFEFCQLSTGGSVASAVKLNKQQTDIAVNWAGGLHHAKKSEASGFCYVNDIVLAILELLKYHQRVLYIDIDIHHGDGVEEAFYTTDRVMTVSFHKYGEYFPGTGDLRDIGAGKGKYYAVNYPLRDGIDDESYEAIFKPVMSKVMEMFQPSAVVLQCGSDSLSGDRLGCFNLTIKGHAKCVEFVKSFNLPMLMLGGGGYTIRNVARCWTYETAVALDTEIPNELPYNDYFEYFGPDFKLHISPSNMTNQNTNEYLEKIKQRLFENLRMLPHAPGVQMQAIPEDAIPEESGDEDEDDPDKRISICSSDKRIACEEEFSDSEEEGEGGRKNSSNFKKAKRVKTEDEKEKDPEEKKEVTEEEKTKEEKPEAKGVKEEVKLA
smiles,measurement,setting,value
CCCCCCCC(=O)SCC/C=C/[C@@H]1CC(=O)NCc2nc(cs2)C2=N[C@@](C)(CS2)C(=O)N[C@@H](C(C)C)C(=O)O1 [LARGAZOLE],inhibition,[1],Active
same,IC50,[2],190 nM
same,growth inhibition (GI),NCI-H460 [3],Active
same,Activity,A549 [4],inactive
same,Activity,A549 [5],Dose-dependent effect
same,Activity,A549 [6],Active
same,Activity,A549 [7],6.5%
same,Activity,A549 [8],Active
same,Activity,A549 [9],8.5%
same,IC50,NCI-H460 [10],120 nM
same,Activity,A549 [11],<=70%
same,IC50,[12],520 nM
same,Activity,NCI-H460 [13],84.1%
same,Activity,A549 [14],inactive
same,inhibition,[15],Active
same,Activity,A549 [16],Active
same,inhibition,[17],Active
same,IC50,[18],420 nM
same,Activity,NCI-H460 [19],5.3%
same,Activity,A549 [20],90.4%
same,IC50,[21],140 nM
same,IC50,[22],570 nM
same,Activity,[23],inactive
same,Activity,[24],Active
same,inhibition,A549 [25],Dose-dependent effect
